The results in this text go back to ChEMBL document CHEMBL4819109, “Discovery of boronic acid-based potent activators of tumor pyruvate kinase M2 and development of gastroretentive nanoformulation for oral dosing” (Bioorg Med Chem Lett, 2021).

As usually defined, the IC50 is the midpoint of a concentration-inhibition curve. Higher therefore signals a need for much substance. The EC50 is the concentration giving half of the maximal effect.

Active and inactive are the calls of the source. The rule behind the calls is not given here.

For one assay, the system named is MDA-MB-231. Put plainly: Growth inhibition of human MDA-MB-231 cells by MTT assay. It is filed as functional, cell-based. Summed up:
(§1)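 Cells were treated with varying compound concentrations and viability was read by MTT assay. IC50 values are reported ± error. Normal fibroblasts were tested alongside.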
In general terms: Tetrazolium dyes change colour on reduction, which living cells bring about.

For assay [1], the system named is MCF7. The assay can be described thus: Growth inhibition of human MCF7 cells by MTT assay. It is filed as functional, cell-based. Summed up: as §1
The test system of the next assay is COLO 201. Put plainly: Growth inhibition of human Colo-201 cells by MTT assay. The format is functional, cell-based. Summed up:
as §1

A short description of assay [2]: Growth inhibition of human BCL2 Jurkat cells by MTT assay. It is filed as functional. Summed up: as §1
The nature of assay [3]: Growth inhibition of human Mesenchymal stem cells by MTT assay. It is filed as tissue-based. Summed up: as §1
For assay [4], the target named is T1, Pyruvate kinase PKM (Homo sapiens, UniProt P14618). Put plainly: Activation of PKM2 (unknown origin) by pyruvate kinase-lactate dehydrogenase coupled assay.
Target sequence in this assay (P14618 whole entry): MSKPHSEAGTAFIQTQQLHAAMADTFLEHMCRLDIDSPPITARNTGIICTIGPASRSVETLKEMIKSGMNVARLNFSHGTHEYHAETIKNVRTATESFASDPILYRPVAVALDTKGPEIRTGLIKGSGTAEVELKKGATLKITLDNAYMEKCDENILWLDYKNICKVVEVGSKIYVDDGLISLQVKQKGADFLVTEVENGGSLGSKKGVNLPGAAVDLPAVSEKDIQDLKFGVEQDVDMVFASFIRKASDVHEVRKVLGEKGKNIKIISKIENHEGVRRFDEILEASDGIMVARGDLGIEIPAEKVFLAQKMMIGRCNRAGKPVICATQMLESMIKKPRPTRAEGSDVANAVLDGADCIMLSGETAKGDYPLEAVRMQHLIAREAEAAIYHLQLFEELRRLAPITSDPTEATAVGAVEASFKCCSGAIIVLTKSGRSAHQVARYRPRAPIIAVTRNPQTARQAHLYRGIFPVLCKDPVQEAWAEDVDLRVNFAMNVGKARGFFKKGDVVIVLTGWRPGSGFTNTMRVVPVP
Assay [5] deals with MCF7. The assay can be described thus: Induction of apoptosis in human MCF7 cells assessed as late apoptotic cells at 100 nM incubated for 48 hrs by AnnexinV/PI staining based flow cytometry. It is filed as functional. (In general: In flow cytometry, cells or beads pass a laser one at a time.)
Assay [6] addresses T1, Pyruvate kinase PKM. Put plainly: Activation of PKM2 (unknown origin) assessed as increase in tetramer formation by measuring scattering by Dynamic Light Scattering assay. The following applies: filed as activator.
Target sequence in this assay (P14618 2-531 limits assumed): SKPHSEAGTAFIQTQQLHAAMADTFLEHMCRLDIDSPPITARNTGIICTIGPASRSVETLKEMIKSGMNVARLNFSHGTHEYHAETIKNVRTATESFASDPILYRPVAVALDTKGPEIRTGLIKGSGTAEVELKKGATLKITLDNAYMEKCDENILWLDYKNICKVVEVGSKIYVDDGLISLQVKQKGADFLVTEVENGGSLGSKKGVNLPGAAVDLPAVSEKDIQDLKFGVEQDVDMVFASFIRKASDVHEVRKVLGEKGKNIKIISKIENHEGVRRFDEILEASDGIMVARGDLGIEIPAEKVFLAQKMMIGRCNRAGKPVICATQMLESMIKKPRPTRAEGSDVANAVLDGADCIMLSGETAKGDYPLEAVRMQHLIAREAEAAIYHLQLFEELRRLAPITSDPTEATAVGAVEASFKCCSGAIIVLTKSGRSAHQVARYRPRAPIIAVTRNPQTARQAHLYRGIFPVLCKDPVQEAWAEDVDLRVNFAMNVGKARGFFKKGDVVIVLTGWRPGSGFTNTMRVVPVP
In assay [7] the test system is MCF7. Put plainly: Induction of apoptosis in human MCF7 cells assessed as necrotic cells at 100 nM incubated for 48 hrs by AnnexinV/PI staining based flow cytometry. The format is functional.
The subject of assay [8] is MCF7. Put plainly: Induction of apoptosis in human MCF7 cells assessed as viable cells at 100 nM incubated for 48 hrs by AnnexinV/PI staining based flow cytometry. The format is functional. To be noted: read-out: Activity.
In assay [9] the target is T1, Pyruvate kinase PKM. Put plainly: Activation of […] in human MCF7 cells assessed as increase in tetramer formation at 100 nM measured after 48 hrs by DSS cross linker assay. It is filed as cell-based. To be noted: filed as activator. Summed up:
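MCF-7 cells exposed to 100 nM for 48 h, then cross-linked with disuccinimidyl suberate (DSS). Tetrameric PKM2 was read as the 250 kDa band and compared with untreated MCF-7 control cells.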
Target sequence in this assay (P14618 2-531 limits assumed): as above

In assay [10] the test system is MCF7. The assay can be described thus: Induction of apoptosis in human MCF7 cells assessed as early apoptotic cells at 100 nM incubated for 48 hrs by AnnexinV/PI staining based flow cytometry. It is filed as functional.

For `CCOC(=O)/C(=C\c1ccc(B(O)O)cc1)C(=O)c1sc(Nc2ccccc2)nc1N(C)C`, the IC50 turned out to be 38 µM with MDA-MB-231; 1.5 µM with MCF7 [1]; 2.81 µM in the assay with COLO 201; 6.36 µM in [2]; 40.6 µM in assay [3]. This compound also displayed an EC50 at Pyruvate kinase PKM [4] of 7.15 µM.
`CCOC(=O)/C(=C\c1ccc(B(O)O)cc1)C(=O)c1sc(Nc2ccc(OC)cc2)nc1N(C)C`: the IC50 with MDA-MB-231 was determined as 58.7 µM; in the assay on MCF7 [1] it was 2.72 µM; in the assay with COLO 201, 5.5 µM; in assay [2], 0.57 µM; in assay [3], 25.8 µM. The EC50 on Pyruvate kinase PKM [4] was 8.17 µM.
In the case of `CCOC(=O)/C(=C\c1ccc(B(O)O)cc1)C(=O)c1sc(Nc2ccc(Cl)cc2)nc1N(C)C`, the IC50 came out at 34.9 µM in the assay with MDA-MB-231; 0.08 µM with MCF7 [1]; 3.75 µM in the assay with COLO 201; 2.82 µM in [2]; 23.9 µM in assay [3]. Further, the Activity with MCF7 [5] is 23.5%; in the assay with MCF7 [7], 22.37%; with MCF7 [10], 8.81%. The result at Pyruvate kinase PKM [6] and at Pyruvate kinase PKM [9] was Active. In addition, in the assay with MCF7 [8], the viability at 0.1 µM stood at 45.3%. On Pyruvate kinase PKM [4], this compound displayed an EC50 of 5.69 µM.
Turning to `CCOC(=O)/C(=C\c1ccc(B(O)O)cc1)C(=O)c1sc(Nc2ccc(F)cc2)nc1-c1ccccc1`, the IC50 in the assay with MDA-MB-231 is 36.6 µM; with MCF7 [1], 2.71 µM; with COLO 201 it was 5.58 µM; in assay [2], 0.09 µM; in assay [3], 29.4 µM. The same compound yielded an EC50 at Pyruvate kinase PKM [4] of 6.11 µM.
Take `COc1cccc2c1C(=O)c1c(O)c3c(c(O)c1C2=O)C[C@@](O)(C(=O)CO)C[C@@H]3O[C@H]1C[C@H](N)[C@H](O)[C@H](C)O1` [DOXORUBICIN]: the IC50 in the assay on MDA-MB-231 worked out at 1.3 µM; in the assay with COLO 201, 0.8 µM; in [2], 3.03 µM; in [3], 2.37 µM.
